Test [1] addresses T1, Coagulation factor X (Homo sapiens, UniProt P00742). Kind of test: In vitro inhibition of coagulation factor Xa. In short, it runs like this: (§1)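 Enzyme was preincubated 1 h at room temperature with inhibitor across 14 concentrations (1 nM–100 μM final). A405 was read kinetically over 10 min at 37 °C. Percent inhibition came from the linear progress-curve slopes, typically in duplicate.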

Test [2] has as its target T2, Plasminogen (Homo sapiens, UniProt P00747). Kind of test: Inhibition of plasmin at 100 uM.
The target in test [3] is T3, Serine protease 1 (Homo sapiens, UniProt P07477). Kind of test: In vitro inhibitory activity against trypsin. In short, it runs like this: as §1
Test [4] has as its target T4, Prothrombin (Homo sapiens, UniProt P00734). Put plainly: Inhibition of thrombin. In short, it runs like this:
as §1

Test [5] deals with T4, Prothrombin. Kind of test: Inhibition of thrombin at 100 uM.
Test [6] has as its target T2, Plasminogen. Put plainly: Compound was tested for in vitro inhibitory activity against plasmin at 100 uM.
The target of test [7] is T3, Serine protease 1. Kind of test: In vitro inhibitory activity against trypsin at 100 uM.
Test [8] concerns the target T2, Plasminogen. Kind of test: Compound was tested for in vitro inhibitory activity against plasmin. In short, it runs like this:
as §1

For test [9], the target named is T4, Prothrombin. Kind of test: Compound was tested for in vitro inhibitory activity against thrombin at 100 uM.
The target of test [10] is T1, Coagulation factor X. Kind of test: Compound was tested for in vitro inhibitory activity against Coagulation factor X at 100 uM.

T2 sequence (P00747 97-580 limits assumed): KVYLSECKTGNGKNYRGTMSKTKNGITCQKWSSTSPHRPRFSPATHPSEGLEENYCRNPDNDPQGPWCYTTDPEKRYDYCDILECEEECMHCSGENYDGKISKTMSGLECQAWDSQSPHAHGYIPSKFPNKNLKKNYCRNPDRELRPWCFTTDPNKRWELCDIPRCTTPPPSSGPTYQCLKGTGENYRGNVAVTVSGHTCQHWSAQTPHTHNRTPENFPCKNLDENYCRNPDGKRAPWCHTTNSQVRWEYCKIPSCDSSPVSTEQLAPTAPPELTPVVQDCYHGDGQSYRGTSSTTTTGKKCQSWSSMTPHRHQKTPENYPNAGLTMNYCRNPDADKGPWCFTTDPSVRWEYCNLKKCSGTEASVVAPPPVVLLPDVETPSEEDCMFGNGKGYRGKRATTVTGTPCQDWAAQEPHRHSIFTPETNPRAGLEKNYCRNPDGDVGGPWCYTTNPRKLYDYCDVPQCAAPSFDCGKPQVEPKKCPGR
T2 sequence (P00747 581-810 limits assumed): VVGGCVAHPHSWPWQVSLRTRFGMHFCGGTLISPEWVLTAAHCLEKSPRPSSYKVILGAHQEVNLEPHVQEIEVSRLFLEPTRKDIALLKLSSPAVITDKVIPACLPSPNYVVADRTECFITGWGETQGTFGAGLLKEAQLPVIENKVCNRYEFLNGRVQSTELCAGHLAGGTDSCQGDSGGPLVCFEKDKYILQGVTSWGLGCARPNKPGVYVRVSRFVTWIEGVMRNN
T3 sequence (P07477 whole entry): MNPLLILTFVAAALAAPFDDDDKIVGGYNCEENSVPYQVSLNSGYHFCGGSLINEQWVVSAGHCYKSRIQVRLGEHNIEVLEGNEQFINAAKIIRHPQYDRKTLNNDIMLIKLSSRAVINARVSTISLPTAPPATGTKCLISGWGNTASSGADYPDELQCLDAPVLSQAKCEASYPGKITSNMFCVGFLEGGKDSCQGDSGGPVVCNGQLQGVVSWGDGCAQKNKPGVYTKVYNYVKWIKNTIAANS
T1 sequence (P00742 41-179 limits assumed): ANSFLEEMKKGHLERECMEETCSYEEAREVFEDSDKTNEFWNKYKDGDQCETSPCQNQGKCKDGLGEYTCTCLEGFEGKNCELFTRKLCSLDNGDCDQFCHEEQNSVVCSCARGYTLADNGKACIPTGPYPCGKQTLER
T1 sequence (P00742 235-488 limits assumed): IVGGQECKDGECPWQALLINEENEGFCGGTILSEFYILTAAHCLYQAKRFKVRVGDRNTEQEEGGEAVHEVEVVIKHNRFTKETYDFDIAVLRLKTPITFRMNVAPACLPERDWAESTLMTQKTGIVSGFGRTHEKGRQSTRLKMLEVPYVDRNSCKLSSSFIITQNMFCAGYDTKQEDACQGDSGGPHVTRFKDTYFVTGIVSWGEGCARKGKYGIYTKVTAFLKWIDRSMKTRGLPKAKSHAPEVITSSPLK

Turning to `CC1CCCC(C)N1CCCCCN1C(=O)C(c2cccc(C(N)=NN3CCOCC3)c2)Oc2ccccc21` (stereo not given), on Coagulation factor X [1], it took 1500 nM to reach half-maximal inhibition (IC50).
Same read-out and setting: in the case of `CNC(=N)c1cccc(C2Oc3ccccc3N(CCCCCN3C(C)CCCC3C)C2=O)c1` (stereo not given) it was 2800 nM.
With `CC1CCCC(C)N1CCCCCN1C(=O)C(c2ccccc2Cl)Oc2ccccc21` (stereo not given), the half-inhibitory concentration (IC50) (usually the concentration needed to halve the response being measured) stood at 16000 nM on Coagulation factor X [1], 39000 nM at Serine protease 1 [3] and 65000 nM at Prothrombin [4]. Further, the inhibition (commonly the share of the control response that was lost under treatment) at Plasminogen [2] was determined as 23%.
As for `CC1CCCC(C)N1CCCCCN1C(=O)C(c2ccccc2)Oc2ccccc21` (stereo not given), at Coagulation factor X [1], the IC50 stood at 27000 nM. The inhibition was found to be 19% against Prothrombin [5], 26% against Plasminogen [6] and 2.8% on Serine protease 1 [7].
As for `C/N=C(/N)c1cccc(C2Oc3ccccc3N(CCCCCN3C(C)CCCC3C)C2=O)c1` (stereo not given), the inhibition on Prothrombin [5] turned out to be 68%; at Plasminogen [6], 32%; against Serine protease 1 [7], 32%.
With `CC1CCCC(C)N1CCCCCN1C(=O)C(c2ccc(C(=N)S)cc2)Oc2ccccc21` (stereo not given), at Coagulation factor X [1], the IC50 came out at 34000 nM. The figures for the inhibition against Prothrombin [5], at Plasminogen [2] and at Serine protease 1 [7] were 32%, 44% and 7.8%, respectively.
`CC1CCCC(C)N1CCCCCN1C(=O)C(c2cccc(C(=N)NO)c2)Oc2ccccc21` (stereo not given) came in with an IC50 at Coagulation factor X [1] of 5600 nM. The inhibition on Prothrombin [5] came out at 19%; on Plasminogen [2], 11%; at Serine protease 1 [7], 21%.
As to `CC1CCCC(C)N1CCCCCN1C(=O)C(c2cccc(C(=N)NN3CCOCC3)c2)Oc2ccccc21` (stereo not given), the inhibition on Prothrombin [5] was 15%; against Plasminogen [6] it was 0%; against Serine protease 1 [7], 58%.
In the case of `Cc1ccc(C2Oc3ccccc3N(CCCCCN3C(C)CCCC3C)C2=O)cc1` (stereo not given), on Coagulation factor X [1], half-maximal inhibition (IC50) was put at 28000 nM. In addition, the inhibition was 33% against Prothrombin [5], 13% on Plasminogen [2] and 18% on Serine protease 1 [7].
For `CC1CCCC(C)N1CCCCCN1C(=O)C(c2cccc(C(=N)S)c2)Oc2ccccc21` (stereo not given), the inhibition on Prothrombin [5] is 20%; on Plasminogen [2], 29%; against Serine protease 1 [7], 5.2%.
On to `COc1ccc(C2Oc3ccccc3N(CCCCCN3C(C)CCCC3C)C2=O)cc1` (stereo not given), for which half-maximal inhibition against Coagulation factor X [1] (IC50) required 4900 nM. Besides, the inhibition against Prothrombin [5] amounted to 29%; on Plasminogen [2], 19%; against Serine protease 1 [7], 2.3%.
For the compound `CC1CCCC(C)N1CCCCCN1C(=O)C(c2cccc(CN)c2)Oc2ccccc21` (stereo not given), the IC50 stood at 840 nM on Coagulation factor X [1], 25000 nM at Plasminogen [8] and 7800 nM against Serine protease 1 [3]. Also, on Prothrombin [9], the inhibition turned out to be 64%.
`CC1CCCC(C)N1CCCCCN1C(=O)C(c2ccc(Cl)cc2)Oc2ccccc21` (stereo not given) showed an IC50 against Coagulation factor X [1] of 23000 nM. In addition, the inhibition on Prothrombin [5] is 38%; at Plasminogen [2] it was 30%; against Serine protease 1 [7] it was 46%.
Consider `CC1CCC(C)N1CCCCCN1C(=O)C(c2cccc(C(=N)N)c2)Oc2ccccc21` (stereo not given), for which the IC50 at Coagulation factor X [1] worked out at 48 nM; at Serine protease 1 [3], 760 nM; on Prothrombin [4] it was 910 nM. The compound further registered an inhibition against Plasminogen [6] of 85%.
The compound `CC1CCCC(C)N1CCCCCN1C(=O)C(c2ccc(C(=N)NO)cc2)Oc2ccccc21` (stereo not given) gave an IC50 at Coagulation factor X [1] of 66000 nM. Moreover, the inhibition at Prothrombin [5] was determined as 18%; at Plasminogen [2], 10%; against Serine protease 1 [7], 8%.
Regarding `CC(C)N(CCCCCN1C(=O)C(c2cccc(C(=N)N)c2)Oc2ccccc21)C(C)C` (stereo not given), the IC50 against Coagulation factor X [1] came to 120 nM; on Serine protease 1 [3], 1200 nM; at Prothrombin [4] it was 1200 nM. In addition, the inhibition at Plasminogen [6] was determined as 72%.
`COc1cc(C2Oc3ccccc3N(CCCCCN3C(C)CCCC3C)C2=O)cc(OC)c1OC` (stereo not given): the inhibition against Coagulation factor X [10] turned out to be 30%; against Prothrombin [5], 30%; at Plasminogen [2], 20%; at Serine protease 1 [7], 12%.
For the compound `CC1CCCC(C)N1CCCCN1C(=O)C(c2cccc(C(=N)N)c2)Oc2ccccc21` (stereo not given), the IC50 on Coagulation factor X [1] was 12 nM; at Plasminogen [8], 38000 nM; against Serine protease 1 [3], 300 nM; against Prothrombin [4], 1100 nM.
Take `N=C(N)c1cccc(C2Oc3ccccc3N(CCCCCN)C2=O)c1` (stereo not given): the IC50 on Coagulation factor X [1] worked out at 6300 nM; against Serine protease 1 [3], 4300 nM. The inhibition against Prothrombin [5] was 60%; at Plasminogen [6] it was 64%.
Consider `COc1ccc(C2Oc3ccccc3N(CCCCCN3C(C)CCCC3C)C2=O)cc1OC` (stereo not given), for which the inhibition against Coagulation factor X [10] came to 31%; against Prothrombin [5] it was 0%; at Plasminogen [2], 0%; against Serine protease 1 [7] it was 0%.
Turning to `CCCCCCN(CCCCCC)CCCCCN1C(=O)C(c2cccc(C(=N)N)c2)Oc2ccccc21` (stereo not given), the IC50 came out at 1600 nM at Coagulation factor X [1], 2200 nM at Plasminogen [8], 2500 nM at Serine protease 1 [3] and 1900 nM against Prothrombin [4].
As to `CC1CCCC(C)N1CCCCCN1C(=O)C(c2ccc(C(=N)N)cc2)Oc2ccccc21` (stereo not given), the figures for the IC50 against Coagulation factor X [1], against Serine protease 1 [3] and at Prothrombin [4] were 7900 nM, 13000 nM and 1700 nM, respectively. For the same compound, at Plasminogen [2], the inhibition was determined as 80%.
On to `CC1CCCC(C)N1CCCCCCN1C(=O)C(c2cccc(C(=N)N)c2)Oc2ccccc21` (stereo not given), for which the IC50 on Coagulation factor X [1] was found to be 68 nM; at Plasminogen [8], 12000 nM; at Serine protease 1 [3], 2100 nM; against Prothrombin [4], 5600 nM.
Compound `CC1CCCC(C)N1CCCCCN1C(=O)C(c2ccc(Cl)c(Cl)c2)Oc2ccccc21` (stereo not given) registered an IC50 at Coagulation factor X [1] of 26000 nM. Besides, the results for the inhibition on Prothrombin [5], against Plasminogen [2] and at Serine protease 1 [7] were 47%, 25% and 14%, respectively.
For the compound `N=C(N)c1cccc(C2Oc3ccccc3N(CCCCCN3CCOCC3)C2=O)c1` (stereo not given), the IC50 against Coagulation factor X [1] was found to be 240 nM; on Serine protease 1 [3], 1100 nM; at Prothrombin [4], 2200 nM. At Plasminogen [6], this compound returned an inhibition of 70%.
Take `N=C(N)c1cccc(C2Oc3ccccc3N(CCCCCN3CCCCC3)C2=O)c1` (stereo not given): the IC50 turned out to be 53 nM against Coagulation factor X [1], 21000 nM against Plasminogen [8], 990 nM against Serine protease 1 [3] and 3400 nM against Prothrombin [4].

For the origin of these results see ChEMBL document CHEMBL1133480, “Rational design, synthesis, and biological activity of benzoxazinones as novel factor Xa inhibitors” (J Med Chem, 2000).
